What all share (assay type): cell-based
Test [1] has as its system A-549. Put plainly: SRB cytostatic activity assay, A-549. Particulars: Homo sapiens, A549, 72 h, read-out: Cytostatic activity IC50 A-549. Put shortly: (§1)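 Media were EMEM (KB, HepG2, U-87), RPMI 1640 (HeLa), F-12K (A-549), DMEM (MCF-7) and fibroblast growth medium (HDF), all with 10% FBS, at 37 °C and 5% CO2. About 10^4 cells/well grew 24 h, then test compound was added at 0.1–20 μg mL−1 (six levels) for 72 h. Cells were TCA-fixed 1 h at 4 °C, stained with 0.4% SRB, solubilised in Tris, read at A490; IC50, N = 3.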

Test [2] relates to HDF. Put plainly: SRB cytostatic activity assay, normal control HDF. Particulars: 72 h, read-out: Cytostatic activity IC50 HDF. Put shortly: as §1
Test [3] relates to HepG2. Put plainly: SRB cytostatic activity assay, HepG2. Particulars: Homo sapiens, HepG2, 72 h, read-out: Cytostatic activity IC50 HepG2. In outline: as §1
Test [4] relates to U-87 MG. Briefly: SRB cytostatic activity assay, U-87 MG. The following applies: Homo sapiens, 72 h, read-out: Cytostatic activity IC50 U-87 MG. In outline:
as §1

The test system of test [5] is KB. Briefly: SRB cytostatic activity assay, KB. Particulars: Homo sapiens, 72 h, read-out: Cytostatic activity IC50 KB. Put shortly: as §1
In test [6] the test system is HeLa. Briefly: SRB cytostatic activity assay, HeLa. The following applies: Homo sapiens, 72 h, read-out: Cytostatic activity IC50 HeLa. In outline: as §1

In brackets after ≈: the same amount, converted by molar mass. Starred links: 1 amine or outer side, 2 acyl side, 3 side chain; linkers in the order of their positions; H or OH if unused. Positions of bridges follow the written chain, without caps; N, C: chain ends. Non-standard residues stand in square brackets, D forms with d. Residues, ends and D or L forms follow the SMILES beside them. Chains are numbered I, II in the order given. Actinocin(9to1) = Cc1c2oc3c(C)ccc(C(=O)[*:1])c3nc-2c(C(=O)[*:2])c(N)c1=O; NMeV = CN[C@H](C(=O)O)C(C)C; Sar = CNCC(=O)O

A word on the IC50: it is the concentration at which inhibition is half-maximal. For `Nc1ccn([C@@H]2O[C@H](CO)[C@@H](O)[C@@H]2O)c(=O)n1` [Cytarabine], the half-maximal inhibitory concentration (IC50) in test [1] worked out at 1.17 ± 0.21 µg/mL (≈ 4.81 µM); in test [2], 1.94 ± 0.01 µg/mL (≈ 7.98 µM); in test [3] it was 1.49 ± 0.04 µg/mL (≈ 6.13 µM); in test [4], 1.03 ± 0.25 µg/mL (≈ 4.23 µM); in test [5] it was 0.95 ± 0.02 µg/mL (≈ 3.91 µM); in test [6], 1.4 ± 0.08 µg/mL (≈ 5.76 µM).
For the molecule `Cc1c2oc3c(C)ccc(C(=O)N[C@@H]4C(=O)N[C@H](C(C)C)C(=O)N5CCC[C@H]5C(=O)N(C)CC(=O)N(C)[C@@H](C(C)C)C(=O)O[C@@H]4C)c3nc-2c(C(=O)N[C@@H]2C(=O)N[C@H](C(C)C)C(=O)N3CCC[C@H]3C(=O)N(C)CC(=O)N(C)[C@@H](C(C)C)C(=O)O[C@@H]2C)c(N)c1=O` [Actinomycin, Actinomycin D] (I: T[dV]P[Sar][NMeV] / II: T[dV]P[Sar][NMeV]; ester I:1-I:C, II:1-II:C; linker I:N-II:N via Actinocin(9to1)), the IC50 in test [1] was determined as 1.03 ± 0.83 µg/mL (≈ 0.82 µM); in test [2], 2.28 ± 0.11 µg/mL (≈ 1.82 µM); in test [3] it was 1.19 ± 0.02 µg/mL (≈ 0.948 µM); in test [4] it was 0.92 ± 0.59 µg/mL (≈ 0.733 µM); in test [5], 1.07 ± 0.05 µg/mL (≈ 0.852 µM); in test [6], 1.13 ± 0.01 µg/mL (≈ 0.9 µM).

Values taken from PMC9065995 (RSC Advances, 2019).
